# RGS4 act: RGS4 potentiators or activators, primary screen, cell-based, HEK293 M3R inducible RGS4, calcium flux. AID 463111, 2010. 0.92% of 310,000 active. B-score at 10 µM. carbachol calcium flux Fluo4; hits give low values;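 active = B-score of the integrated calcium signal more than 4 SD below the library mean, with starting fluorescence not abnormally high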;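 note: negative B-score means reduced calcium response which marks RGS4 activation or potentiation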
#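 System – HEK293 FlpIn-TREx cells, stable M3R, doxycycline-inducible RGS4 · Reagent – ECmax carbachol challenge · Times – compound preincubation 20 min at room temperature before agonist · Technique – Fluo4 fluorescence kinetic imaging of calcium · Measure – B score of integrated Fluo4 ratio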
# MrgX1 agonist: agonists of human MrgX1 receptor, primary screen, HEK293 cells, Fluo-4 calcium flux | Mas-related G-protein coupled receptor member X1 (Homo sapiens), Q96LB2 | Fluo-4 calcium fluorescence, agonist mode; hits give high values | B-score at 10 µM | 0.44% of 310,000 active | AID 588627, 2011;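 active = calcium response B-score plate-corrected fluorescence ratio at least 3 library SD, with starting fluorescence B-score inside 5 SD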
# Target sequence (Q96LB2 whole entry, looked up): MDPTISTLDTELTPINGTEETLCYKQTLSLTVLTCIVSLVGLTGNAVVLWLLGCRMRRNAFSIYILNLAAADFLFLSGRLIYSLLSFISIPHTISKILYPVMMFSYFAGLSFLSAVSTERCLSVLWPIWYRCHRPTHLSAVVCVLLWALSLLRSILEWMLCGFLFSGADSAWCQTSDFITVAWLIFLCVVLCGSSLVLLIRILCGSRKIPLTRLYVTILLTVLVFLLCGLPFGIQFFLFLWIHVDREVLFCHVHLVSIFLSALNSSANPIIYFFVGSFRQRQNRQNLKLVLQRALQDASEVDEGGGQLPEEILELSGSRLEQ
#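 Test system: Stable human MrgX1 HEK293 cell line | Schedule: Overnight plating before 1 h dye loading | Read-out basis: Baseline-normalised fluorescence change ratio, B-scored | Detection: Kinetic calcium dye fluorescence, Fluo-4 NW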
# MrgX1 antag: antagonists of human MrgX1 receptor, primary screen, HEK293 cells, Fluo-4 calcium flux; Mas-related G-protein coupled receptor member X1 (Homo sapiens), Q96LB2; BAM8-22 antagonism; hits give low values; B-score at 10 µM; 1.3% of 310,000 active;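 active = calcium-response B-score plate-corrected more than 3 library SD below zero, starting fluorescence within 5 deviations, no agonist response on first addition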;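 note: peak minus trough fluorescence over baseline after final BAM8-22 challenge near maximal dose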
# RGS4 inh: RGS4 inhibitors, primary screen, cell-based, HEK293 M3R inducible RGS4, calcium flux | Regulator of G-protein signaling 4 (Homo sapiens), P49798 | Fluo-4 calcium flux; hits give high values; triggered by carbachol at its EC20 | B-score at 10 µM | 0.45% of 310,000 active;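 active = B-score, a plate-corrected calcium signal, over three deviations above library mean, with baseline fluorescence within five deviations of library mean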;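 note: RGS4 expression induced by doxycycline in cells with stable M3 receptor; B-score is computed from the integrated fluorescence ratio over baseline after carbachol; higher B-score means a larger calcium signal and so more RGS4 inhibition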
# Target sequence (P49798 whole entry, looked up): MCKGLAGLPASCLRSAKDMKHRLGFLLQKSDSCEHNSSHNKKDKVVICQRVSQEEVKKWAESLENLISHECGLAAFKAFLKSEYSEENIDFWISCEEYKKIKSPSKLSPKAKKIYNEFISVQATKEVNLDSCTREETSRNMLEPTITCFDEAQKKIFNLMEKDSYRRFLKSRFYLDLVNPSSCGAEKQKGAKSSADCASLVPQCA
# PHOSPHO1 inh: PubChem AID 1565; 1.1% of 290,000 active; recombinant PHOSPHO1, absorbance phosphatase assay; inhibition, % at 13.3 µM; in the data active = inhibition above about 60%
# MrgX1 PAM: positive allosteric modulators of MrgX1, primary screen, HEK293 cells, Fluo-4 calcium flux. Mas-related G-protein coupled receptor member X1 (Homo sapiens), Q96LB2. FDSS; hits give high values. B-score at 10 µM. 0.63% of 310,000 active. AID 588675, 2011;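 active = plate-corrected calcium response at least 3 library SD above typical, normal starting fluorescence, not activating the receptor alone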;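 note: compound read alongside a low EC10 to EC30 dose of BAM8-22 agonist; peak minus trough fluorescence over baseline measured at the second addition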
# MrgX1 antag conf: MrgX1 receptor antagonists, duplicate retest, confirmation, HEK293 cells, Fluo-4 calcium flux | shares compounds with MrgX1 antag | BAM8-22 calcium flux; hits give low values | remaining BAM8-22 calcium response % of control (hits give low values), % at 10 µM | 19% of 2,300 active;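 active = remaining agonist calcium response no higher than 100% minus 3 SD of agonist-only control wells, with starting fluorescence near control levels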;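 note: agonist BAM8-22 given at a near maximal EC90 to ECmax level; peak minus minimum fluorescence divided by baseline after agonist addition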
# HEK293 Ca flux: nonspecific calcium signal in parental HEK293, confirmation, counter-screen for MrgX1 antagonist project, parental HEK293 cells, Fluo-4 calcium flux; shares compounds with MrgX1 antag; Fluo-4 calcium fluorescence, FDSS; fluorescence ratio F(max-min)/F0 at 10 µM; 2% of 4,000 active; AID 624111, 2012;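 active = duplicate-averaged calcium fluorescence ratio at least three times the standard deviation of buffer wells, a nonspecific response in parental cells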
# HEK293 Ca counter: calcium response in parental HEK293 cells, primary screen, counter-screen for MrgX1 allosteric activator project, cell-based, Fluo-4 calcium flux, duplicate. shares compounds with MrgX1 antag. Fluo-4 fluorescence ratio; hits give high values. fluorescence ratio F(max-min)/F0 at 10 µM. 0.4% of 4,000 active. AID 624114, 2012;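 active = calcium fluorescence ratio, averaged over duplicates, at least 3 SD of the buffer-well ratio, meaning a nonspecific response in receptor-free cells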;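 note: untransfected parental HEK293 lacking MrgX1 used as counterscreen for MrgX1 allosteric activators; fluorescence change taken during the second addition on a kinetic imager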
# HEK293 Ca cntr2: calcium response in parental HEK293 cells, primary screen, counter-screen for MrgX1 agonist project, cell-based, Fluo-4 calcium flux, duplicate, agonist mode | shares compounds with MrgX1 antag | Fluo-4 calcium fluorescence (FDSS); hits give high values | fluorescence ratio F(max-min)/F0 at 10 µM | AID 624115, 2012 | 8.7% of 4,000 active;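 active = calcium fluorescence ratio at least three times the spread of buffer wells, meaning a non-specific response in parental cells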
# Active calls of the source: *; i = inactive; / = not tested or not shown. Rows were chosen to be rich in hits. Some 4.5% of all compounds tested hit in one or more screens of this group.
SMILES,RGS4 act,MrgX1 agonist,MrgX1 antag,RGS4 inh,PHOSPHO1 inh,MrgX1 PAM,MrgX1 antag conf,HEK293 Ca flux,HEK293 Ca counter,HEK293 Ca cntr2
CCOC(=O)C1CCN(C(=O)c2sc3nc(-c4ccc(F)cc4)cn3c2C)CC1,i,i,-5.8*,i,7,i,i,i,i,i
CCc1nnc(NC(=O)CSc2nnc(CCc3nc4ccccc4[nH]3)n2C)s1,i,i,i,i,-1,i,/,/,/,/
Cc1ccc(NC(=O)c2ccccc2)cc1,i,i,-4.7*,i,-4,i,i,i,i,i
CCOC(=O)Cn1cc(C(=O)C(C)(C)C)c2ccccc21,i,i,-4.9*,i,23,i,i,i,i,i
O=C(NCCc1ccccc1)C1CCN(C(=O)NCc2ccccc2)CC1,i,i,-11*,i,-14,i,i,i,i,i
Cc1cccc(C(=O)N/N=C/c2cc(Br)c(Br)o2)c1,i,i,i,i,-3,i,/,/,/,/
CCc1ccc2nc(SCC(=O)Nc3nnc(C)s3)c(C)cc2c1,i,i,-6.2*,i,8,i,83%*,i,i,i
O=S(=O)(NCCN1CCCC1)c1ccc(Br)cc1,i,i,i,i,29,i,/,/,/,/
Cc1c(Cl)cccc1NS(=O)(=O)c1c(C(=O)N2CCOCC2)c(C)n(C)c1C,i,i,i,i,43,i,/,/,/,/
S=C(Nc1ccccc1Cl)N(Cc1ccccc1)Cc1cccnc1,i,i,i,i,9,i,/,/,/,/
Cc1ccccc1NC(=O)C1C2CCCCC21 (stereo not drawn),i,i,i,i,30,i,/,/,/,/
CC1CCN(C(=O)CSc2nc3[nH]ncc3c(=O)[nH]2)CC1,i,i,-6.4*,i,18,i,i,i,i,i
CCOc1ccc(NC(=O)C[n+]2ccc(N(C)C)cc2)cc1,i,i,i,i,3,i,/,/,/,/
CCc1nnc(NC(=O)c2nn(-c3ccccc3)nc2C)s1,i,i,i,i,-20,i,/,/,/,/
COC1=CC(=O)CC(C)C12Oc1cc(OC)cc(OC)c1C2=O (stereo not drawn),i,i,-5.9*,i,31,i,i,i,i,i
Cc1cc(C)c(S(=O)(=O)Nc2ccc(O)cc2)c(C)c1,i,i,i,i,-1,i,/,/,/,/
COc1ccc(-c2noc(CN(C(=O)c3cccs3)C(C)C)n2)cc1,i,i,-4.8*,i,-109,i,i,i,i,i
Cc1ccc(C)c(S(=O)(=O)N2CCN(C(=O)CSC(=S)N3CCCC3)CC2)c1,i,i,-5.3*,i,/,i,i,i,i,i
O=C(Nc1ccc(-c2ccccc2)cc1)c1ccccc1,i,i,i,i,8,i,/,/,/,/
